Laboratory results published in PMC6139428 (Molecular Nutrition & Food Research, 2017).
Entries after “also recorded” stand apart in the source; their conditions may differ.

Columns and labels:
[1] = Nutrikinetics of isoflavone metabolites in serum after oral boiled soybean; type: in vivo, mice (C57BL/6); conditions: for serum concentration, CGJ‐treated compared with BS‐treated / bioavailability, CGJ‐treated compared to BS‐treated (unfermented soybean): OVX mice; for serum concentration, CGJ‐treated compared with BS‐treated: relative peak area; for concentration based on area‐under‐the‐curve analysis: all groups; for AUC, CGJ treatment versus BS treatment: sham group; for detection in pooled serum samples: pooled serum of sham and OVX groups after BS or CGJ, UPLC–QTOF‐MS; for bioavailability, CGJ‐treated compared to BS‐treated (unfermented soybean): abstract does not name the group; for AUC(0–24h), CGJ administered versus BS administered: OVX groups
MC3T3‐E1 cells [2] = assay: Mineralization assay; type: cell-based; conditions: 21‐day incubation
Procedure, shortened: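 MC3T3‐E1 cells were differentiated with test compound and incubated 21 days. Cells were washed, fixed in 4% formalin and stained with 2% Alizarin Red S. Bound stain was solubilized in 10% […] in 10 mM sodium phosphate and absorbance read at 562 nm. Means ± SD, n = 3, three independent experiments, tested against the control group.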

MC3T3‐E1 cells [3] = assay: Alkaline phosphatase; type: cell-based; conditions: for ALP activity: 0.1–0 5 μ M, 6 days differentiation; for osteoblastogenesis: abstract summary
Procedure, shortened: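 MC3T3‐E1 subclone 4 cells were kept in αMEM without L‐ascorbic acid and seeded at 2 × 10^4 cells/well. Differentiation was induced with 50 μg mL–1 L‐ascorbic acid and 10 mM β‐glycerophosphate plus test compound for 6 days. Cells were PBS‐washed and lysed in 0.2% Triton X‐100, and ALP was read with a pNPP kit. Means ± SD, n = 3, three independent experiments, tested against the control group.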

RAW 264.7 cells = assay: RANKL‐induced bone resorption activity; type: cell-based; conditions: abstract summary
Procedure, shortened: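 RAW 264.7 macrophages were grown in DMEM and seeded. Medium was replaced with RANKL‐containing differentiation medium plus test compound, then held 5 days without medium change. Bone resorption activity was measured with a commercial bone resorption assay kit. Means ± SD, n = 3, three independent experiments, tested against the control group.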

Molecule	serum concentration, CGJ‐treated compared with BS‐treated [1]	concentration based on area‐under‐the‐curve analysis [1]	ALP activity (MC3T3‐E1 cells [3])	detection in pooled serum samples [1]	further results
O=C(O)c1ccc(O)cc1 [4‐hydroxybenzoic acid, 4‐Hydroxybenzoic acid]	higher in BS‐treated				
O=C(O)/C=C/c1ccc(O)c(O)c1 [Caffeic acid]	higher in BS‐treated		stimulated ALP activity		mineralization, calcium deposition by ARS staining (MC3T3‐E1 cells [2]): Extensive calcium deposition
O=c1c(-c2ccc(O)cc2)coc2cc(O)ccc12 [Daidzein]	significantly higher	high concentrations			AUC, CGJ treatment versus BS treatment [1]: significantly higher
O=c1c(-c2ccc(O)cc2)coc2cc(O[C@@H]3O[C@H](CO)[C@@H](O)[C@H](O)[C@H]3O)ccc12 [Daidzin]				not detected	
O=c1c(-c2ccc(O)cc2)coc2cc(O)cc(O)c12 [Genistein]	higher concentrations; also recorded: significantly higher	high concentrations		detected	AUC(0–24h), CGJ administered versus BS administered [1]: significantly higher; bioavailability, CGJ‐treated compared to BS‐treated (unfermented soybean) [1]: enhances; AUC, CGJ treatment versus BS treatment [1]: significantly higher
O=c1c(-c2ccc(O)cc2)coc2cc(O[C@@H]3O[C@H](CO)[C@@H](O)[C@H](O)[C@H]3O)cc(O)c12 [Genistin]				not detected	
COc1cc2c(=O)c(-c3ccc(O)cc3)coc2cc1O [Glycitein]				detected	

Second part, led by results:

serum concentration, CGJ‐treated compared with BS‐treated [1]	concentration based on area‐under‐the‐curve analysis [1]	Molecule	ALP activity (MC3T3‐E1 cells [3])	detection in pooled serum samples [1]	further results
higher concentrations	high concentrations	O=C(O)[C@H]1O[C@@H](Oc2ccc3c(c2)OC[C@H](c2ccc(O)cc2)C3)[C@H](O)[C@@H](O)[C@@H]1O [Equol 7‐glucuronide]	stimulated ALP activity		bioavailability, CGJ‐treated compared to BS‐treated (unfermented soybean) [1]: enhances; also recorded: higher bioavailability; mineralization, calcium deposition by ARS staining (MC3T3‐E1 cells [2]): Extensive calcium deposition; osteoclast formation (RAW 264.7 cells): inhibit osteoclast formation; osteoblastogenesis (MC3T3‐E1 cells [3]): promote osteoblastogenesis
higher in BS‐treated		COc1ccc(-c2coc3cc(O)ccc3c2=O)cc1 [Formononetin]	stimulated ALP activity		
higher concentrations	high concentrations	O=c1c(-c2ccc(OS(=O)(=O)O)cc2)coc2cc(O)cc(O)c12 [Genistein 4′‐sulfate]	stimulated ALP activity		AUC(0–24h), CGJ administered versus BS administered [1]: significantly higher; mineralization, calcium deposition by ARS staining (MC3T3‐E1 cells [2]): Extensive calcium deposition; osteoclast formation (RAW 264.7 cells): inhibit osteoclast formation; osteoblastogenesis (MC3T3‐E1 cells [3]): promote osteoblastogenesis
higher concentrations	high concentrations	Dihydrodaidzein sulfate			
higher in BS‐treated		Methyl caffeic acid			
